Laboratory results from ChEMBL document CHEMBL1147244, “Constituents of the Vietnamese medicinal plant Streptocaulon juventas and their antiproliferative activity against the human HT-1080 fibrosarcoma cell line” (J Nat Prod, 2003).
pIC50: −log10 of the molar value.

Tested on: HT-1080
Test: Antiproliferative activity against human HT1080 cells after 72 hrs by MTT assay
Format: functional, cell-based
Conditions: HT-1080, 72 h
How it was run: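 HT-1080 fibrosarcoma cells were grown in EME medium with 10% heat-inactivated FCS and 2 mM glutamine at 37 °C, 5% CO2. Cells were seeded at 2 × 10³ per well and left 24 h to attach. Samples were dissolved in DMSO/PBS, with final DMSO below 0.25%, and added at varying concentrations. After 2 h with MTT, formazan was extracted in DMSO and read at 550 nm. IC50 was taken from the mean of four wells.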

Compared with `C[C@]12CC[C@H](O[C@@H]3O[C@H](CO[C@@H]4O[C@H](CO)[C@@H](O)[C@H](O)[C@H]4O)[C@@H](O)[C@H](O)[C@H]3O)C[C@H]1CC[C@@H]1[C@@H]2CC[C@]2(C)[C@@H](C3=CC(=O)OC3)CC[C@]12O` [DIGITOXIGENIN GENTIOBIOSIDE], `C[C@]12CC[C@H](O[C@@H]3O[C@H](CO)[C@@H](O)[C@H](O)[C@H]3O[C@@H]3O[C@H](CO)[C@@H](O)[C@H](O)[C@H]3O)C[C@H]1CC[C@@H]1[C@@H]2CC[C@]2(C)[C@@H](C3=CC(=O)OC3)CC[C@]12O` [DIGITOXIGENIN SOPHOROSIDE] is 0.54 log units higher in pIC50: 5.80 for the first, 6.34 for the second.

`C[C@H]1O[C@@H](O[C@H]2CC[C@@]3(C)[C@H](CC[C@@H]4[C@@H]3CC[C@]3(C)[C@@H](C5=CC(=O)OC5)CC[C@]43O)C2)C[C@@H](O)[C@@H]1O[C@@H]1O[C@H](CO[C@@H]2O[C@H](CO)[C@@H](O)[C@H](O)[C@H]2O)[C@@H](O)[C@H](O)[C@H]1O` and `CO[C@@H]1C[C@H](O[C@H]2CC[C@@]3(C)[C@H](CC[C@@H]4[C@@H]3CC[C@]3(C)[C@@H](C5=CC(=O)OC5)CC[C@]43O)C2)O[C@H](C)[C@H]1O[C@@H]1O[C@H](CO[C@@H]2O[C@H](CO)[C@@H](O)[C@H](O)[C@H]2O)[C@@H](O)[C@H](O)[C@H]1O` [ECHUJIN] are within 0.2 log units of each other in pIC50: 7.27 for the first, 7.26 for the second.

Going from `CC(=O)O[C@@H]1C[C@H](O[C@H]2CC[C@@]3(C)[C@H](CC[C@@H]4[C@@H]3CC[C@]3(C)[C@@H](C5=CC(=O)OC5)CC[C@]43O)C2)O[C@H](C)[C@H]1O[C@@H]1O[C@H](CO[C@@H]2O[C@H](CO)[C@@H](O)[C@H](O)[C@H]2O)[C@@H](O)[C@H](O)[C@H]1O` to `CO[C@@H]1[C@@H](O)[C@H](O[C@@H]2[C@@H](C)O[C@@H](O[C@H]3CC[C@@]4(C)[C@H](CC[C@@H]5[C@@H]4CC[C@]4(C)[C@@H](C6=CC(=O)OC6)CC[C@]54O)C3)C[C@H]2OC)O[C@H](C)[C@H]1O[C@@H]1O[C@H](CO[C@@H]2O[C@H](CO)[C@@H](O)[C@H](O)[C@H]2O)[C@@H](O)[C@H](O)[C@H]1O`, the pIC50 rises from 6.23 to 6.66 (0.43 log units).

First: CO[C@@H]1[C@@H](O)[C@H](O[C@H]2CC[C@]3(C)[C@H]4CC[C@]5(C)[C@@H](C6=CC(=O)OC6)CC[C@]5(O)[C@@H]4CC[C@]3(O)C2)O[C@H](C)[C@H]1O[C@@H]1O[C@H](CO)[C@@H](O)[C@H](O)[C@H]1O
Second: C[C@H]1O[C@@H](O[C@H]2CC[C@]3(C)[C@H]4CC[C@]5(C)[C@@H](C6=CC(=O)OC6)CC[C@]5(O)[C@@H]4CC[C@]3(O)C2)C[C@@H](O)[C@@H]1O[C@@H]1O[C@H](CO)[C@@H](O)[C@H](O)[C@H]1O [CORCHORUSOSIDE C]
The pIC50 of the first is 0.87 log units lower: 6.17 for the first, 7.04 for the second. The second is the more potent here.

`C[C@]12CC[C@H](O)C[C@H]1CC[C@@H]1[C@@H]2CC[C@]2(C)[C@@H](C3=CC(=O)OC3)CC[C@]12O` [DIGITOXIGENIN] and `C[C@]12[C@H](CC[C@@H]3[C@@H]1CC[C@]1(C)[C@@H](C4=CC(=O)OC4)CC[C@]31O)C[C@@H](O)C[C@H]2O` [ACOVENOSIGENIN A] are within 0.2 log units of each other in pIC50: 5.82 for the first, 5.92 for the second.

Going from `C[C@]12CC[C@H](O[C@@H]3O[C@H](CO)[C@@H](O)[C@H](O)[C@H]3O)C[C@@]1(O)CC[C@@H]1[C@@H]2CC[C@]2(C)[C@@H](C3=CC(=O)OC3)CC[C@]12O` [PERIPLOGENIN GLUCOSIDE] to `C[C@H]1O[C@@H](O[C@H]2CC[C@]3(C)[C@H]4CC[C@]5(C)[C@@H](C6=CC(=O)OC6)CC[C@]5(O)[C@@H]4CC[C@]3(O)C2)C[C@@H](O)[C@@H]1O`, the pIC50 rises from 6.80 to 7.03 (0.23 log units). The second is the more potent here.

First: CC(=O)O[C@H]1C[C@]2(O)[C@@H]3CC[C@@H]4C[C@@H](O[C@H]5C[C@@H](O)[C@H](O[C@@H]6O[C@H](CO)[C@@H](O)[C@H](O)[C@H]6O)[C@@H](C)O5)CC[C@]4(C)[C@H]3CC[C@]2(C)[C@H]1C1=CC(=O)OC1 [SUBALPINOSIDE]
Second: C[C@H]1O[C@@H](O[C@@H]2C[C@H]3CC[C@@H]4[C@H](CC[C@]5(C)[C@@H](C6=CC(=O)OC6)CC[C@]45O)[C@@]3(C)[C@H](O)C2)C[C@@H](O)[C@@H]1O
The pIC50 of the first is 0.78 log units higher: 6.74 for the first, 5.96 for the second. The first is the more potent here.

First: COc1cccc2c1C(=O)c1c(O)c3c(c(O)c1C2=O)C[C@@](O)(C(=O)CO)C[C@@H]3O[C@H]1C[C@H](N)[C@H](O)[C@H](C)O1 [DOXORUBICIN]
Second: CO[C@@H]1C[C@H](O[C@H]2CC[C@]3(C)[C@H]4CC[C@]5(C)[C@@H](C6=CC(=O)OC6)CC[C@]5(O)[C@@H]4CC[C@]3(O)C2)O[C@H](C)[C@H]1O [PERIPLOCYMARIN]
The pIC50 of the first is 0.21 log units higher: 7.23 for the first, 7.02 for the second. The first is the more potent here.

First: O=c1[nH]cc(F)c(=O)[nH]1 [FLUOROURACIL]
Second: C[C@]12CC[C@H](O)C[C@@]1(O)CC[C@@H]1[C@@H]2CC[C@]2(C)[C@@H](C3=CC(=O)OC3)CC[C@]12O [PERIPLOGENIN]
The pIC50 of the first is 0.66 log units lower: 5.43 for the first, 6.09 for the second.
